High-throughput results from PubChem BioAssay.
Hits are enriched below; roughly 1.5% of the tested compounds scored in any of these assays.
APJ agonist: agonists of human APJ apelin receptor; CHO-K1 APJ PathHunter beta-arrestin, luminescence; 0% DMSO wells, 100% apelin; activation, % at 20 µM; 0.11% of 330,000 active;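 active means activation more than six SD over the plate average, tested at 20 µM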
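Test system – PathHunter CHO-K1 APJ (AGTRL-1) beta-arrestin reporter cells · Input – 1000 cells/well · Compound – single test compound dose, 20 µM final, 1% DMSO · Times – compound stimulation 90 min at 25 °C, detection 60 min · Technique – beta-gal luminescence · Read-out basis – APJ–arrestin association signal · Control set – negative DMSO alone, positive Apelin-13 at 10 nM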
EBI2 antag: blocks human EBI2 receptor beta-arrestin signaling. inhibition, % at 5 µM. AID 651636. 0.81% of 360,000 active. P32249. EBI2 beta-arrestin recruitment, luminescence, 7a,25-OHC stimulated; in the data active means inhibition above about 38%;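 further: enzyme fragment complementation signal reports receptor beta-arrestin coupling in cells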
iPSC survival up: increases survival of single human iPS cells; survival enhancement, % at 20 µM; hiPSC single-cell survival, ATPlite luminescence; 100% = ROCK inhibitor wells, 0% = DMSO; 0.044% of 360,000 active; in the data active means survival enhancement above about 18%;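 further: cells exposed to compounds for 16 hours before the ATP read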
APJ antagonist: antagonists of human APJ apelin receptor. AID 2521. inhibition, % at 20 µM. P35414. 0.32% of 330,000 active. CHO-K1 APJ beta-arrestin complementation, luminescence;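 active means inhibition above about 40% at 20 µM, limit read from the data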;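 further: cells challenged with 10 nM apelin-13 agonist together with compound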
CXCR6 inh: inhibitors of human CXCR6 receptor; O00574; CHO-K1 PathHunter CXCR6 beta-arrestin, luminescence; inhibition, % at 20 µM; 0.36% of 360,000 active; in the data active means inhibition above about 34%, passing the limit was not always enough;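 further: antagonist mode with CXCL16 agonist at 10 nM final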
CCR6 antag: CCR6 (human) receptor antagonism | inhibition, % at 20 µM | CHO-K1 CCR6 PathHunter beta-arrestin, luminescence, CCL20-stimulated | 0.49% of 340,000 active;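 active means compounds whose inhibition of the agonist-driven luminescence signal at 20 µM reaches about 50%, limit read from the data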;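 further: cells stimulated with CCL20 at 14 nM final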
Target sequence (P51684 whole entry, looked up): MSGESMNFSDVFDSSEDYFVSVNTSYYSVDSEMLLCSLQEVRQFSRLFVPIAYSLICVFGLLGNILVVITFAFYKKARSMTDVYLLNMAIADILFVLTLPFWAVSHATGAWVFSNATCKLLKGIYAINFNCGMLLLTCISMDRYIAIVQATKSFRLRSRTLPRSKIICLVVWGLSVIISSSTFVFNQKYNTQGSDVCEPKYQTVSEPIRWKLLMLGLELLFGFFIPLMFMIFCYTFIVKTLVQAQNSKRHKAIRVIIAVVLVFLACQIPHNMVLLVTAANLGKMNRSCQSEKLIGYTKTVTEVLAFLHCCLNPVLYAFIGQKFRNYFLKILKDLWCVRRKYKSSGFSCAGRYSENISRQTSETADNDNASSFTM
EBI2 conf: confirmation of human EBI2 receptor antagonists; shares compounds with EBI2 antag; EBI2 beta-arrestin luminescence, 7a,25-OHC antagonism; inhibition, % at 5 µM; 29% of 2,400 active;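 active means inhibition of at least 50%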
EBI2 ag: activates EBI2, counter-screen for EBI2 antagonists; shares compounds with EBI2 antag; EBI2-expressing cells, agonist mode, luminescence, 60 min; 0% vehicle, 100% 7α,25-dihydroxycholesterol control; activation, % at 5 µM; 2,400 tested, under 10 active;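 active means activation of at least 50%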
bGal counter: inhibits E. coli beta-galactosidase, counter-screen for EBI2 antagonists | shares compounds with EBI2 antag | purified beta-galactosidase, luminescent Galacton Star, 15 min | inhibition, % at 5 µM | 1% of 2,400 active;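 active means replicate-average signal at least 3 plate SD below neutral wells, shown as high inhibition, flagging enzyme-inhibiting false positives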;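 further: higher means stronger loss of beta-gal luminescence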
Large screens that a line does not name were inactive (follow-up assays come after a bar, where shown).

CCOC(=O)C1=C(C)c2ccccc2N(C(=O)OC)C1(C)C(=O)OCC (stereo not drawn)	none (no result: APJ agonist, APJ antagonist)
Cc1ccc(OCC(=O)N2CCN(S(=O)(=O)c3ccccc3[N+](=O)[O-])CC2)cc1	EBI2 antag 84 | EBI2 conf 60 | EBI2 ag inactive | bGal counter inactive
CCc1ccc(C(=O)NNC(=O)C2CSC3(C)CCC(=O)N23)cc1 (stereo not drawn)	none
CCc1nc2ccc(C(=O)NCCc3c[nH]c4ccccc34)cn2c1N(C=O)CCC(C)C	none (no result: APJ agonist, APJ antagonist, CCR6 antag)
COc1ccc(CCC(=O)N2CCN(S(=O)(=O)c3ccc(OC)c([N+](=O)[O-])c3)CC2)cc1	EBI2 antag 54.5 (no result: APJ agonist, APJ antagonist, CCR6 antag) | EBI2 conf inactive | EBI2 ag inactive | bGal counter inactive
COc1cccc(NC(=O)c2ccc3c(c2)C(=O)N(CC2CCCO2)C3=O)c1 (stereo not drawn)	EBI2 antag 60.1 | EBI2 conf inactive | EBI2 ag inactive | bGal counter inactive
O=C(NCc1ccc(Cl)cc1)C1CCN(S(=O)(=O)c2ccccc2)CC1	EBI2 antag 65 | EBI2 conf inactive | EBI2 ag inactive | bGal counter inactive
O=C(CN(c1ccccc1)S(=O)(=O)c1ccccc1)NCCSc1nc2ccccc2s1	EBI2 antag 59.0 | EBI2 conf 53.2 | EBI2 ag inactive | bGal counter inactive
CC(=O)c1cccc(NC(=O)CCc2nc3sc4c(c3c(=O)[nH]2)CCCC4)c1	none
CC(C)(C)S(=O)N1Cc2cc(C(=O)NCc3ccc4c(c3)OCO4)nc(-c3cccc(-c4ccncc4)c3)c2[C@H]1CCO (stereo partly drawn)	none (no result: APJ agonist, APJ antagonist, CCR6 antag)
Cc1nc(Cl)cc(CS(=O)(=O)c2ccc(Cl)cc2)n1	none
NC(=O)c1ccc(CN2CCc3ccccc3C2)cc1	none
COc1cccc(NC(=O)Cn2c3ccc(OC)cc3c3nc4n(c(=O)c32)CCS4)c1	EBI2 antag 56.9 | EBI2 conf inactive | EBI2 ag inactive | bGal counter inactive
O=C(COc1ccccc1)N1CCN(S(=O)(=O)c2ccc(Br)cc2)CC1	EBI2 antag 64 | EBI2 conf inactive | EBI2 ag inactive | bGal counter inactive
O=C(CN1CCCC1)Nc1ccc(Br)cc1[N+](=O)[O-]	none
FC(F)(F)Oc1ccccc1C(c1nnnn1C1CCCC1)N1CCN(C/C=C/c2ccccc2)CC1 (stereo not drawn)	EBI2 antag 64 (no result: APJ agonist, APJ antagonist, CCR6 antag) | EBI2 conf inactive | EBI2 ag inactive | bGal counter inactive
Cc1cccc(Nc2nc(-c3c(C)nc4ccccn34)cs2)c1	EBI2 antag 63 | EBI2 conf 54 | EBI2 ag inactive | bGal counter inactive
CC(C)(C)S(=O)N1Cc2cc(C(=O)NCc3ccc4c(c3)OCO4)nc(-c3cccc(-c4ccccc4)c3)c2[C@@H]1CCO (stereo partly drawn)	EBI2 antag 46 (no result: APJ agonist, APJ antagonist, CCR6 antag) | EBI2 conf inactive | EBI2 ag inactive | bGal counter inactive
O=C(O)c1cnn(-c2nc(-c3ccc(F)cc3)cs2)c1C(F)(F)F	none
Cc1nnc(SC(C)C(=O)NCC2CCCO2)s1 (stereo not drawn)	none
CCOc1ccccc1N(CC(=O)Nc1ccccc1Br)S(=O)(=O)c1ccccc1	none (no result: APJ agonist, APJ antagonist, CCR6 antag)
O=C(CN1CCN(S(=O)(=O)c2ccc(Br)cc2)CC1)N/N=C/c1ccncc1	EBI2 antag 54 | EBI2 conf inactive | EBI2 ag inactive | bGal counter inactive
Cc1cccc[n+]1CC(=O)/C=C1\N(C)c2ccccc2C1(C)C	none
CCOc1ccc(C(=O)Nc2cnn(Cc3ccc(Cl)c(Cl)c3)c2)cc1	none
Cc1ccc(S(=O)(=O)N2CCN(C(=O)COC(=O)COc3ccccc3)CC2)cc1	none
CC1CCN(S(=O)(=O)c2ccc(NC(=O)CCNC(=O)c3ccc(Cl)cc3)cc2)CC1	none
